Measurements gathered from unrelated publications.
HTR2A: 5-hydroxytryptamine receptor 2A (HTR2A, Homo sapiens, UniProt P28223)
Oprm1: Mu-type opioid receptor (Oprm1, Mus musculus, UniProt P42866)
SIGMAR1: Sigma non-opioid intracellular receptor 1 (SIGMAR1, Homo sapiens, UniProt Q99720)

NCCc1c[nH]c2ccc(Cl)cc12
Ki (HTR2A; ligand displacement, radioligand): 889 nM

O=C(N[C@@H]1C=C[C@@]2(O)[C@H]3Cc4ccc(O)c5c4[C@@]2(CCN3CC2CC2)[C@H]1O5)c1c[nH]c2cccnc12
Ki (Oprm1; ligand displacement, radioligand): 0.41 nM

COC(=O)/C=C/C(=O)N[C@@H]1CC[C@@]2(O)[C@H]3Cc4ccc(O)c5c4[C@@]2(CCN3CC2CC2)[C@H]1O5
IC50 (Kappa-type opioid receptor (OPRK1, Homo sapiens, UniProt P41145, E297K); ligand displacement, radioligand; cell membranes): 4.29 nM

O=[N+]([O-])c1cn2c(n1)OC[C@@H](OCc1ccc(OC(F)(F)F)cc1)C2
Kd (ddn (Mycobacterium tuberculosis, UniProt P9WP15); binding, fluorescence): 13900 nM

CN1CC[C@@]23CCCC[C@@H]2[C@@H]1Cc1ccc(O)cc13
Ki (SIGMAR1; ligand displacement, radioligand): 2670 nM

O=C(N[C@H]1C=C[C@@]2(O)[C@H]3Cc4ccc(O)c5c4[C@@]2(CCN3CC2CC2)[C@H]1O5)c1n[nH]c2ccccc12
Ki (Oprm1; ligand displacement, radioligand): 0.33 nM

N#Cc1ccccc1-c1cc(-c2ccccn2)cn(-c2ccccc2)c1=O
IC50 (Glutamate receptor ionotropic, kainate 2 (Grik2, Rattus norvegicus, UniProt P42260); ion current, patch clamp): 58000 nM

CN[C@@H](C)[C@@H](O)c1ccccc1
Ki (SIGMAR1; ligand displacement, radioligand): > 10000 nM

NCCc1c[nH]c2cc(F)ccc12
Ki (HTR2A; ligand displacement, radioligand): 606 nM

O=C(N[C@@H]1C=C[C@@]2(O)[C@H]3Cc4ccc(O)c5c4[C@@]2(CCN3CC2CC2)[C@H]1O5)c1c[nH]c2cnccc12
Ki (Oprm1; ligand displacement, radioligand): 0.56 nM
